According to ChEMBL document CHEMBL4145615, “Indolyl Azaspiroketal Mannich Bases Are Potent Antimycobacterial Agents with Selective Membrane Permeabilizing Effects and in Vivo Activity” (J Med Chem, 2018):
≈ marks a conversion by molar mass, not a printed value.

Legend:
[1] = Plasma concentration in CD1 mouse at 25 mg/kg, po administered as single dose measured at 5 hrs post dose by LC/MS-MS analysis; type: ADME, organism-based
Method in brief: (§1)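 Uninfected CD-1 mice (n=2 per compound), single oral dose 25 mg/kg as a solution in 5% DMA/65% PEG300/30% D5W. Blood taken at 30 min, 1, 3, 5 h and plasma separated by centrifugation. Lungs taken at 5 h and homogenized in ~5 volumes PBS. Levels measured by LC/MS-MS after acetonitrile/methanol protein precipitation with verapamil internal standard. AUC and Cmax calculated from mean concentrations.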

[2] = Drug uptake in lung of Mycobacterium tuberculosis H37Rv infected BALB/c mouse at 100 mg/kg administered 6 days per week for 4 weeks via oral gavage; type: ADME, organism-based; details: in vivo, read-out: Drug uptake
[3] = tested on: Mus musculus; experiment: AUC in CD1 mouse at 25 mg/kg, po administered as single dose by LC/MS-MS analysis; type: ADME, organism-based; details: in vivo; method in brief: as §1
[4] = Cmax in CD1 mouse at 25 mg/kg, po administered as single dose by LC/MS-MS analysis; type: ADME, organism-based; set-up: dose 25 mg/kg, route oral; details: in vivo; method in brief: as §1
[5] = Ratio of drug level in CD1 mouse lung to plasma at 25 mg/kg, po administered as single dose measured at 5 hrs post dose by LC/MS-MS analysis; type: ADME, organism-based
Method in brief: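 Blood taken at 30 min, 1, 3, 5 h and plasma separated by centrifugation. Lungs taken at 5 h and homogenized in ~5 volumes PBS. Levels measured by LC/MS-MS after acetonitrile/methanol protein precipitation with verapamil internal standard. AUC and Cmax calculated from mean concentrations.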

[6] = Hemolytic activity against human RBC after 1 hr; type: ADME, cell-based, Erythrocyte; details: red blood cells (erythrocytes)
Method in brief: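 Human red blood cells were exposed to the test compound at a range of concentrations in phosphate-buffered saline for 1 h at 37°C. Hemolysis was referenced to 2% Triton X-100, taken as 100% hemolysis. The value reported is the concentration that lyses 50% of RBCs.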

[7] = tested on: Mus musculus; experiment: Acute toxicity in BALB/c mouse at 100 mg/kg administered via oral gavage for 3 days measured over 7 days; type: organism-based; details: in vivo, 168 h
Method in brief: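 BALB/c mice, 3 per group, oral gavage at 100 mg/kg in 200 μL of equal volumes PEG400 and 5% glucose. Dosed on three consecutive days, then monitored 7 days. Euthanized by CO2 and examined for gross pathological changes.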

[8] = tested on: Mycobacterium tuberculosis; experiment: Antimycobacterial activity against Mycobacterium tuberculosis H37Rv ATCC 27294 after 7 days by broth dilution method; type: functional; details: H37Rv ATCC 27294, 168 h
[9] = Half life in rat liver microsomes at 1 uM preincubated for 5 mins followed by NADPH addition measure up to 45 mins by LC-MS analysis; type: ADME, microsome; details: 0.75 h
Method in brief: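 Male rat liver microsomes, incubated 45 min at 37°C. Half-life reported as mean ± SD.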

[10] = Drug uptake in lungs of CD1 mouse at 25 mg/kg, po administered as single dose measured at 5 hrs post dose by LC/MS-MS analysis; type: ADME, organism-based; details: lung, read-out: Drug uptake; method in brief: as §1
[11] = tested on: Mus musculus; experiment: Toxicity in CD1 mouse at 25 mg/kg, po administered as single dose by LC/MS-MS analysis; type: organism-based; details: in vivo
Method in brief: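 Uninfected CD-1 mice (n=2 per compound) received a single oral 25 mg/kg dose as a solution in 5% DMA/65% PEG300/30% D5W. Tail-bleed blood was taken at 30 min, 1, 3 and 5 h and spun to plasma. Lungs were taken at 5 h and homogenized in about 5 volumes of PBS. Samples were acetonitrile/methanol-precipitated with verapamil internal standard and quantified by LC-MS/MS against standard curves in drug-free CD1 plasma.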

CCCCCCCCn1cc(CN2CCC3(CC2)OCCO3)c2ccc(OC)cc21
concentration at 5 h [1]: 33 ng/mL | concentration [2]: 1000 nM | AUC [3]: 173 ng·h/mL | Cmax [4]: 42 ng/mL | Kp at 5 h [5]: 14.2 | HC50 at 1 h [6]: 75 µM | Activity [7]: Non-Toxic | MIC50 [8]: 1.2 µM (≈ 0.498 µg/mL) | MIC90 [8]: 2.3 µM (≈ 0.954 µg/mL) | t1/2 [9]: 17.4 min | concentration at 5 h [10]: 468 ng/g | Activity [11]: Non-Toxic
